Rows were chosen to be rich in hits. Some 3.8% of all compounds tested hit in one or more screens of this group.
ARNT TACC3 PPI: ARNT/TACC3 interaction disruption | Q9Y6A5 | AlphaScreen His-ARNT PAS-B/GST-TACC3 binding, luminescence; TACC3 fragment carries E629A point mutation | inhibition, % at 9.99 µM | actives 0.66% (n = 390,000);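 active = mean inhibition of replicates at least 50% and at least half of replicates each reaching 50%; inconclusive = half or more replicates reach 50% but mean below 50%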
DENV2 CPE: inhibitors of DENV2 cytopathic effect; CPE inhibition, % at 9.99 µM; actives 1.7% (n = 350,000); DENV2-infected cells, cytopathic effect rescue, plate reader; AID 651640; in the data active = CPE inhibition above about 20%, passing the limit was not always enough; inconclusive = no clear call, values can overlap the other calls; tested in BHK-21 cells
FGF22 binding: binders of recombinant human FGF22 by thermal shift; Q9HCT0; SYPRO orange fluorescence; percent of sucrose octasulfate shift, DMSO zero; AID 651658; actives 1.5% (n = 340,000); activity (Tm shift, normalised), % at 9.99 µM;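 active = mean Tm shift, scaled 0 neutral to 100 positive control, at about 1.3% or above, every replicate too, limit read from the data; inconclusive = no clear call, values can overlap the other calls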
Target sequence (Q9HCT0 whole entry, looked up): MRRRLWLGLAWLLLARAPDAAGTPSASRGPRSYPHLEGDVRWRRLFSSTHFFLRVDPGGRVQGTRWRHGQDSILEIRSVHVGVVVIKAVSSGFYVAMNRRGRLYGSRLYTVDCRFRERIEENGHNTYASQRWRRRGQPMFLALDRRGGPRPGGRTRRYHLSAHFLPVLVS
SIRT5 inh: sirtuin-5 (human) deacylase inhibition; Q9NXA8; Purified SirT5, succinyl-peptide AMC, trypsin-coupled fluorescence; inhibition, % at 15 µM; actives 1.1% (n = 330,000); in the data active = inhibition above about 15%; inconclusive = no clear call, values can overlap the other calls
Target sequence (Q9NXA8 whole entry, looked up): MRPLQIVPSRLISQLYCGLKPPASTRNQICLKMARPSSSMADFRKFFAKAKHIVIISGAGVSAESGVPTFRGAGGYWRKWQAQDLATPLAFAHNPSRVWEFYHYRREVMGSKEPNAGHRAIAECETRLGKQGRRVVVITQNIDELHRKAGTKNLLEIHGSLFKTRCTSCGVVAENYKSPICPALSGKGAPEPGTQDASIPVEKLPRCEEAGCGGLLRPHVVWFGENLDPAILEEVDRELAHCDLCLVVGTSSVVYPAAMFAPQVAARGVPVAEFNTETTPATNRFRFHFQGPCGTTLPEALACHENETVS
Xi reactivation: activators of X-chromosome reactivation in mouse fibroblasts | XiGFP mouse fibroblasts, % GFP-positive cells imaging, 3 d; cells co-treated with 5-aza-dC sensitizer; scaled so ellipticine positive control = 100% | actives 0.055% (n = 360,000) | activation, % at 7.58 µM | AID 743238;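 active = mean normalized replicate activation at least 10% and every replicate at or above 10%; inconclusive = only one of the two criteria met; inactive = mean below 10% and not all replicates reach 10%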
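Material: SV40-immortalized XiGFP fibroblast cells, line 68-5-11 | Buffer or medium: DMEM containing 5-aza-dC | Dosing: One concentration, pinned | Times: 3 d treatment, 15 min room-temperature fixation | Controls: Ellipticine 6 µM positive control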
FN deposit inh: fibronectin deposition inhibition; inhibition, % at 12.6 µM; AID 743247; actives 0.086% (n = 350,000); AH1F fibroblasts, Alexa488-fibronectin deposition fluorescence, overnight;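 active = mean inhibition across replicates of 30% or more, regardless of how many single replicates reach that level; inconclusive = mean under 30% yet at least half of replicates reach 30%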
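Test system: AH1F fibroblast monolayer depositing Alexa488-labelled fibronectin into matrix. Input: 10000 cells per well. Technique: fluorescence, ex 485 nm, em 525 nm. Buffer or medium: DMEM plus 2% serum, read in PBS. Timing: 1 h cell adhesion before compound, then overnight fibronectin incubation. Compound: single dose, pinned. Read-out basis: inhibition from reduced deposited-fibronectin fluorescence.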
Each line names hits and unclear results; the compound was inactive in the other large screens.

Cc1ccc(O)c(N=Nc2ccc(S(=O)(=O)N3CCCC3)cc2)c1	Xi reactivation 61
C[C@H](CO)N1C[C@H](C)[C@@H](CN(C)Cc2ccccc2)Oc2ccc(NC(=O)Nc3ccccc3)cc2CC1=O	DENV2 CPE 24.8 (no result: FN deposit inh)
O=C(C[C@@H]1CC[C@@H](NC(=O)Cc2ccccn2)[C@@H](CO)O1)NCCc1ccccc1	DENV2 CPE inconclusive (no result: FN deposit inh)
CCc1ccc(Nc2ccc(C(N)=O)cc2[N+](=O)[O-])cc1	FGF22 binding 43.8
Cc1ccc(S(=O)(=O)N(C)C[C@H]2OCCCC[C@@H](C)Oc3ccc(NS(C)(=O)=O)cc3C(=O)N([C@@H](C)CO)C[C@H]2C)cc1	none
CCc1ccc(C(=O)CN2C(=O)NC(C)(c3ccc(C)cc3)C2=O)cc1 (configuration not stated)	FGF22 binding 43.4
Brc1ccc2c(c1)-c1ccccc1C1=NCCN12	FGF22 binding 43 (no result: ARNT TACC3 PPI, SIRT5 inh)
CCOc1ccc(S(=O)(=O)Nc2cccc(C)c2)c2cccnc12	FGF22 binding 43, SIRT5 inh 18
CCC(CC)NC(=O)COC(=O)CCC(=O)c1cccs1	FGF22 binding 43.0 (no result: ARNT TACC3 PPI)
CC(=NNC(=S)Nc1ccc(C)cc1)c1ccccn1	ARNT TACC3 PPI 61.8
CCC(=O)N(C)C[C@@H]1Oc2cc(C#Cc3ccncc3)ccc2S(=O)(=O)N([C@H](C)CO)C[C@H]1C	none (no result: FN deposit inh)
COc1ccc(/C=C(\C#N)C(=O)OCC(=O)NC2CC2)cc1	FGF22 binding 44 (no result: DENV2 CPE)
CCOC(=O)C1(Cc2ccc(Cl)cc2)CCN(C(=O)c2cc(C)nc(C)n2)CC1	FGF22 binding 43.0
CCOc1cc(CNCC(C)C)cc(Cl)c1OCc1ccccc1	FGF22 binding 44
O=C(Nc1ccnn1C1CCN(C2CCCC2)CC1)c1ccccc1Cl	SIRT5 inh 27
COCC#Cc1cnc2c(c1)C(=O)N([C@@H](C)CO)C[C@@H](C)[C@H](CN(C)C(=O)C1CCCCC1)O2	none (no result: FN deposit inh)
CN(C)CCCNC(=O)[C@H]1[C@H](CO)[C@H]2Cn3c(ccc(-c4ccccc4)c3=O)[C@@H]1N2C	DENV2 CPE 47 (no result: FN deposit inh)
C[C@H]1CN([C@@H](C)CO)C(=O)c2cc(NC(=O)Cc3cn(C)c4ccccc34)ccc2O[C@@H]1CN(C)C(=O)Nc1ccccc1	none (no result: FN deposit inh)
O=C(/C=C/Nc1ccccc1)c1ccc(Cl)cc1Cl	none
C[C@@H]1CCCCO[C@H](CN(C)C(=O)NC2CCCCC2)[C@@H](C)CN([C@@H](C)CO)C(=O)c2cc(NC(=O)NC3CCCCC3)ccc2O1	DENV2 CPE 47
CCOC(=O)C1=CCC2C(=O)N(C3CCCCC3)C(=O)C12 (configuration not stated)	DENV2 CPE inconclusive, SIRT5 inh 18 (no result: ARNT TACC3 PPI)
Cc1noc(C)c1S(=O)(=O)N(C)C[C@@H]1OCCCC[C@H](C)Oc2ccc(NS(=O)(=O)c3ccc(F)cc3)cc2C(=O)N([C@H](C)CO)C[C@@H]1C	none (no result: SIRT5 inh)
CC(C)N1CCc2c(sc(NC(=O)c3ccc(S(=O)(=O)N(C)CC4CCCO4)cc3)c2C(N)=O)C1 (configuration not stated)	none
COc1ccc(/C=N/NC(=O)c2ccc(Cn3cc([N+](=O)[O-])cn3)o2)c(OC)c1C	none (no result: DENV2 CPE, FGF22 binding, SIRT5 inh, Xi reactivation, FN deposit inh)
COc1ccc2[nH]cc(CCNC(=O)Cc3ccc(Br)cc3)c2c1	none (no result: SIRT5 inh)
O=C1C=C(Nc2ccc(F)cc2)c2ccccc2C1=O	none
CO[C@H]1CN(C)C(=O)c2cc(NC(=O)c3ccc(Oc4ccccc4)cc3)ccc2OC[C@H](C)NC[C@@H]1C	none
Cc1sc2nc(-c3ccccn3)[nH]c(=O)c2c1-c1ccccc1	ARNT TACC3 PPI 79
O=C(Cc1c(F)cccc1Cl)Nc1cccnc1	none (no result: DENV2 CPE, Xi reactivation, FN deposit inh)
CC(C)CC#Cc1ccc2c(c1)O[C@H](CN(C)S(=O)(=O)c1ccc(F)cc1)[C@@H](C)CN([C@H](C)CO)S2(=O)=O	none
CCOC(=O)N1CCN(C(=O)CNC(=O)Cn2cnc3ccccc3c2=O)CC1	FGF22 binding 44 (no result: ARNT TACC3 PPI)
O=c1[nH]c(=S)[nH]c2c1C(c1ccc(Cl)cc1)OC(CCc1ccccc1)C2 (configuration not stated)	DENV2 CPE 100.9 (no result: ARNT TACC3 PPI)
O=C1CN(S(=O)(=O)c2ccccc2)C[C@@H]2[C@H](c3ccc(C#Cc4ccccc4)cc3)[C@H](CO)N12	SIRT5 inh 25.3 (no result: ARNT TACC3 PPI, FGF22 binding, FN deposit inh)
CCOc1ccccc1C(=O)N/N=C/c1cccc2cccnc12	ARNT TACC3 PPI 72 (no result: DENV2 CPE, FGF22 binding, SIRT5 inh, Xi reactivation, FN deposit inh)
CCOC(=O)C1(CCCc2ccccc2)CCN(C(=O)[C@@H]2C[C@@H](C)NC(=S)N2)CC1	FGF22 binding 52
CS(=O)(=O)N1CC2(C1)[C@@H](c1ccccc1)[C@@H](CO)N2Cc1ccccc1	DENV2 CPE 28 (no result: ARNT TACC3 PPI)
CCOC(=O)C1CCN(S(=O)(=O)c2ccc(CC)cc2)CC1	none (no result: DENV2 CPE, FGF22 binding, SIRT5 inh, Xi reactivation)
Cc1cccc(-c2ccc([C@@H]3[C@@H](CO)N4CCCCN(C(=O)c5ccncc5)C[C@H]34)cc2)c1	none (no result: FN deposit inh)
O=[N+]([O-])c1ccc(N/N=C/c2sc(N3CCOCC3)nc2-c2ccccc2)c(S(=O)(=O)Nc2ccccc2Cl)c1	none (no result: ARNT TACC3 PPI, DENV2 CPE, FGF22 binding, SIRT5 inh)

Compound activity from PubChem.
